Reference: ChEMBL document CHEMBL1147113, “Miltefosine (hexadecylphosphocholine) inhibits cytochrome c oxidase in Leishmania donovani promastigotes” (Antimicrob Agents Chemother, 2007)
Calls of active or inactive are those of the source. The rule behind the calls is not given here.

Key:
Leishmania donovani [1] = assay: Effect on mitochondrial function in Leishmania donovani MHOM/SD/00/1S-2D promastigotes assessed as decrease in oxygen consumption at 40 uM after 14 hrs relative to control; type: functional; set-up: scale not given: the % may be the effect or the level left
Summary of the method: (§1)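 Promastigotes incubated 14 h at 25°C with drug in RPMI-10% HIFCS at 2 × 10⁶ cells/ml. They were then washed and resuspended in respiration buffer at 10⁸ cells/ml with 5 mM succinate and 1 mg/ml BSA. Clark-electrode O₂ uptake at 25°C, given as nmol O₂/min/10⁸ cells and as % of untreated.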

Leishmania donovani [2] = assay: Effect on apoptosis induction in Leishmania donovani MHOM/SD/00/1S-2D promastigotes assessed as accumulation in sub-G1 phase at 20 uM after 24 hrs by propidium iodide staining
Leishmania donovani [3] = assay: Inhibition of TMPD-ascorbate-dependent oxygen consumption in digitonin-permeabilized Leishmania donovani MHOM/SD/00/1S-2D promastigotes at 25 uM after 14 hrs; type: functional, organism-based
Leishmania donovani [4] = assay: Growth inhibition of Leishmania donovani MHOM/SD/00/1S-2D promastigotes at 40 uM assessed as inhibition of MTT reduction after 14 hrs; type: functional, organism-based
Summary of the method: (§2)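 Late-exponential promastigotes at 2 × 10⁶ cells/ml in RPMI-10% HIFCS with drug, 14 h at 25°C. Washed at 4°C in Hanks-10 mM glucose, then given 0.5 mg/ml MTT for 2 h. Formazan dissolved in 10% SDS and read at 595 nm. Triplicates, at least two experiments; EC50 by Litchfield-Wilcoxon.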

Leishmania donovani [5] = assay: Effect on oxygen consumption rate in digitonin-permeabilized Leishmania donovani MHOM/SD/00/1S-2D promastigotes assessed as decrease in state 3 respiration at 25 uM after 14 hrs; type: functional; set-up: scale not given: the % may be the effect or the level left
Leishmania donovani [6] = assay: Effect on plasma membrane integrity in Leishmania donovani MHOM/SD/00/1S-2D promastigotes assessed as SYTOX green fluorescence at 40 uM after 14 hrs; type: functional
Summary of the method: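 Cells at 2 × 10⁶/ml in RPMI-10% HIFCS given increasing drug concentrations, 14 h at 25°C. Washed twice in Hanks-glucose and stained with 1 μM SYTOX green for 5 min in the dark. Fluorescence read at ex 485/em 520 nm and expressed as % of maximal signal after 0.1% Triton X-100.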

Leishmania donovani [7] = assay: Inhibition of Leishmania donovani cytochrome c oxidase
Leishmania donovani [8] = assay: Effect on mitochondrial function in Leishmania donovani MHOM/SD/00/1S-2D promastigotes assessed as decrease in oxygen consumption at 10 uM after 14 hrs relative to control; type: functional; set-up: scale not given: the % may be the effect or the level left; summary of the method: as §1
Leishmania donovani [9] = assay: Effect on mitochondrial function in Leishmania donovani MHOM/SD/00/1S-2D promastigotes assessed as decrease in oxygen consumption at 20 uM after 14 hrs relative to control; type: functional; set-up: scale not given: the % may be the effect or the level left; summary of the method: as §1
Leishmania donovani [10] = assay: Growth inhibition of Leishmania donovani MHOM/SD/00/1S-2D promastigotes assessed as inhibition of MTT reduction after 14 hrs; type: functional, organism-based; summary of the method: as §2
Leishmania donovani [11] = assay: Inhibition of Leishmania donovani cytochrome c reductase at 40 uM
Summary of the method: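 Same L. donovani mitochondrial fraction (200 μg/ml protein, 0.02% TX-100, 75 mM sodium phosphate pH 7.4), with CcO first blocked by 10 mM KCN and oxidized cytochrome c as acceptor. Reaction started with 5 mM succinate; A550 change monitored. Controls lacked succinate or contained 2 μM antimycin A. HePC tested at 40 μM.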

Leishmania donovani [12] = assay: Effect on mitochondrial membrane potential in Leishmania donovani MHOM/SD/00/1S-2D promastigotes by measuring the decrease in rhodamine 123 accumulation after 14 hrs; type: functional, organism-based
Summary of the method: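 After 14 h of drug exposure at 25°C, parasites washed twice at 4°C in Hanks-glucose and loaded with rhodamine 123 (0.3 μg/ml, 5 min, 37°C). Washed again, resuspended at 2 × 10⁶ cells/ml and read by flow cytometry (ex 488/em 525 nm; 20,000 events). Geometric mean fluorescence recorded; 10 mM KCN-poisoned cells served as depolarized control.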

Leishmania donovani [13] = assay: Decrease in intracellular ATP level in Leishmania donovani 3-Luc promastigotes assessed as decrease in luminescence relative to control; type: functional, organism-based

Activity (Leishmania donovani [7]): Dose-dependent effect | inhibition (Leishmania donovani [11]): 5%
SMILES: CCCCCCCCCCCCCCCCOP(=O)([O-])OCC[N+](C)(C)C [MILTEFOSINE]
Activity (Leishmania donovani [1]): 44.4% | Activity (Leishmania donovani [2]): 38% | Activity (Leishmania donovani [3]): Active | Activity (Leishmania donovani [4]): Active | Activity (Leishmania donovani [5]): 40% | Activity (Leishmania donovani [6]): 10% | Activity (Leishmania donovani [8]): 95.4% | Activity (Leishmania donovani [9]): 75% | EC50 (Leishmania donovani [10]): 10.2 µM | Activity (Leishmania donovani [12]): Dose-dependent effect | Activity (Leishmania donovani [13]): Active
